From PubChem
mHtt clearance: mutant huntingtin protein clearance; HeLa Exon1htt(103Q)mCFP, aggregate imaging; zero = plate's median compound well; inhibition, % at 1.5 µM; actives 0.42% (n = 47,000); AID 853;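 active means inhibition of aggregate fluorescence above about 70%, also judged a hit by eye on the cell image, limit read from the data, passing the limit was not always enough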;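 further: cells exposed to compound for three days before fixation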
M1 ag: M1 muscarinic receptor agonism; CHO-M1 cells, Fluo-4 calcium fluorescence, agonist mode; hits give high values; AID 626; B-score at 10 µM; actives 3% (n = 64,000);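 active means fluorescence rise, raw or as B-score row- and column-corrected plate score, outside the 99.7% band of its plate's samples, either direction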
M1 antag: blocks the rat M1 muscarinic receptor response to acetylcholine; P08482; CHO-M1 cells, Fluo-4 calcium, ACh EC80 antagonist mode; hits give low values; B-score at 10 µM; actives 3.4% (n = 64,000); AID 628;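 active means calcium fluorescence response, raw or row-and-column corrected B-score, differing from the plate sample mean either way at a set confidence level, mostly lower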
Target sequence (P08482 whole entry, looked up): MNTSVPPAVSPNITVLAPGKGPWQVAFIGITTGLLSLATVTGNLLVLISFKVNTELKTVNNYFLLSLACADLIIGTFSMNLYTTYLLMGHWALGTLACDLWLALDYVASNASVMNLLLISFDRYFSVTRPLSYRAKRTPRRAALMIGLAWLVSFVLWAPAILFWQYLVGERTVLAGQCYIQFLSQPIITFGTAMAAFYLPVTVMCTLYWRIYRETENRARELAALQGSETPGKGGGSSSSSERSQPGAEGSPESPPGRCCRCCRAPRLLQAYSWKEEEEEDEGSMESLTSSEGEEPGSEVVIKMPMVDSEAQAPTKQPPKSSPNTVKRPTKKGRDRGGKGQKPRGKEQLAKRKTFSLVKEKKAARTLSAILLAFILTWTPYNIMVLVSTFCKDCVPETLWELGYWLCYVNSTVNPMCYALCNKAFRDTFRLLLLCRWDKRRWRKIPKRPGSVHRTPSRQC
D1 mod: allosterically modulates the human D1 dopamine receptor; P21728; HEK293 D1, CRE-luciferase, dopamine EC30 potentiation; actives deviate in either direction; B-score at 10 µM; actives 5.9% (n = 58,000); AID 641;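 active means luminescence count or its row- and column-corrected plate score outside the 99.7% band of the plate's sample wells, on either side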
HEK293 NFkB inh: lowers PMA/ionomycin-induced NF-kB signal in HEK293 cells | HEK-293 NF-kB luciferase reporter, luminescence | inhibition, % at 3 µM | actives 0.21% (n = 62,000) | AID 465;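 active means inhibition above the mean of all tested compounds plus 3 SD, cut at about 40% in these data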;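 further: 0% = stimulated DMSO wells and 100% = 10 µM reference inhibitor 5653914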
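Reagent: PMA plus ionomycin mix as NF-kB-activating stimulus. Assay system: NF-kB luciferase reporter HEK-293 cells. Technique: luminescence from luciferase substrate reagent. Incubation: 1 h compound pre-incubation, 16 h PMA/ionomycin at 37 °C. Benchmarks: DMSO only as uninhibited control, 10 µM reference inhibitor as full inhibition. Repeats: tested once.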
Jurkat viability: cytotoxic compounds reducing Jurkat cell viability | inhibition, % at 4 µM | AID 463 | actives 1.2% (n = 56,000) | Jurkat E6.1 viability, ATP luminescence, 48 h;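 active means inhibition above the mean inhibition of all tested compounds plus 3 SD, cut at about 28% in these data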
Numbers without * were called inactive; / = not tested or not shown. Sampled rows, rich in hits. Any-hit rate of the full collection: about 9.5%.

SMILES	mHtt clearance	M1 ag	M1 antag	D1 mod	HEK293 NFkB inh	Jurkat viability
CC(C)NC(=O)CSc1nc(Cc2cccs2)nc2ccccc12	-6.2	/	/	/	/	/
CCn1c(COc2ccccc2C)nnc1SCC(=O)O	4.3	-0.191	0.161	-0.18	14.6	2.7
O=C(NCc1ccco1)c1cccc(-c2nnc(-c3ccccc3)o2)c1	37.2	1.43	0.0173	0.0249	-2.6	-4.0
CCOC(=O)C1CCN(c2c(NCc3ccc(C(=O)NC(C)CC)cc3)c(=O)c2=O)CC1 (centres undefined)	-16.4	-0.0339	0.324	-3.21*	-1.1	-3.1
CC(=O)N1CCc2c(sc(NC(=O)c3ccc4c(c3)OCCO4)c2C#N)C1	/	-0.264	0.56	/	5.3	88.3*
CC(C)CC(=O)Nc1ccc(-c2cn3ccsc3n2)cc1	3.4	0.749	-0.315	-4.48*	-23.0	6.0
COCCOC(=O)C1=C(C)NC2=C(C(=O)CC(C)(C)C2)C1c1ccc(N(C)C)cc1 (centres undefined)	-104.8	-0.0343	-0.58	-5.82*	14.0	-7.5
CC1CCN(c2nc3ccc(C(=O)O)cc3s2)CC1	/	-0.518	0.788	/	82.8*	3.7
CC1CCCCC1NS(=O)(=O)c1ccc(-n2cnnn2)cc1 (centres undefined)	1.1	-0.676	0.107	-2.48*	18.5	6.9
Cc1cc(C(=O)Nc2nc3c(s2)CCCC3)no1	/	-0.582	0.781	-3.78*	-27.2	-3.5
CC(=O)Nc1ccc(OCC(O)CN2CCN(c3cccc(Cl)c3)CC2)cc1 (centres undefined)	/	-0.276	-1.18	-3.1*	13.5	-0.9
O=C(NC1CCCCC1)C(c1cccnc1)N(C(=O)c1csnn1)C1CCCC1 (centres undefined)	-13.4	/	/	/	/	/
O=C1N2c3ccccc3CCc3cccc(c32)C1(O)C(F)(F)F (centres undefined)	/	-1.49	0.268	-2.74*	11.6	4.9
Cc1ccc(N2CC(C(=O)Nc3nccs3)CC2=O)cc1 (centres undefined)	/	-0.599	0.351	-7.44*	13.0	6.1
Cc1ccc(-c2nc3cc(NC(=O)C(C)C)ccc3o2)cc1C	13.1	-1.1	1.01	-2.96*	-63.9	1.5
CN1CCN(c2ccccc2NS(=O)(=O)c2ccc3c(c2)CCN3C(=O)C2CCC2)CC1	-1.4	-1.47	-0.97	-0.629	2.5	-1.8
Clc1ccc2nc(N3CCCCC3)sc2c1	/	/	/	0.226	-48.4	-7.3
CCOC(=O)c1cc2occc2n1CC(=O)N1CCCc2ccccc21	-26.3	-0.903	-0.504	4.18*	-1.0	-0.1
O=C(CSc1nc2ccsc2c(=O)n1NC(=O)c1ccccc1)NCc1ccco1	70.0*	-0.196	0.197	-0.765	20.0	/
COc1ccc(S(=O)(=O)N2CCOCC2)cc1C(C)C	20.7	1.12	0.738	1.11	2.4	2.7
CCCCNC1=C(Br)C(=O)CC(C)(C)C1	/	-0.0926	-0.0337	/	/	/
CCOC(=O)CC(NC(=O)c1ccc(C)cc1)c1ccc(C)cc1 (centres undefined)	-0.9	/	/	/	/	/
C=CCOc1ccc2ccccc2c1/C=N/O	24.9	/	/	/	/	/
Cc1cc(C(=O)OCC(=O)NCc2ccco2)c(C)n1-c1ccc(F)cc1	/	-1.23	0.395	-0.106	30.0	75.2*
CCOC(=O)c1ccc(N=C2NC(=O)CS2)cc1	-14.2	2.36	-0.0896	-0.0613	7.4	-5.2
SMILES	mHtt clearance	M1 ag	M1 antag	D1 mod	HEK293 NFkB inh	Jurkat viability
COc1ccccc1NC(=O)N1CCN(c2cc(-c3ccccc3)nc3ncnn23)CC1	-123.0	6.28*	-0.334	0.296	15.0	1.5
COc1ccccc1N1CCN(CC(=O)Nc2cc(C)nn2-c2nc(C)cc(C)n2)CC1	/	3.41*	-0.0283	4.82*	27.2	/
COc1cc(C(=O)N2CCN(c3ncnc4sc(C)c(C)c34)CC2)cc(OC)c1OC	/	-1.1	-0.437	-0.48	25.8	76.2*
COc1cc(OC)c(C2CC(=O)N3CN(C)CSC3=C2C#N)cc1OC (centres undefined)	/	-0.563	0.663*	-0.274	-2.3	0.3
COc1cccc(N(C(=O)Cn2nnc3ccccc32)C(C(=O)NCc2ccco2)c2cccnc2)c1 (centres undefined)	/	0.8	1.05	0.97	27.3	-6.8
CCOC(=O)N1CCN(C(=O)CCNS(=O)(=O)c2cc(Br)cnc2N)CC1	/	1.08	-0.786	0.00872	-2.3	-4.8
CCOP(=O)(OCC)C(C#N)=C1SCN(c2ccccc2)CS1	-25.3	/	/	/	/	/
O=C(Nc1ccc2c(c1)OCCO2)c1cccnc1	/	-0.0252	0.414	-3.22*	1.2	5.0
O=c1c2cnn(-c3ccc(F)cc3)c2ncn1Cc1ccccn1	/	-0.0488	-1.06	-0.27	14.7	8.6
O=C(CSc1nc2ccsc2c(=O)n1Cc1ccccc1)NCc1ccco1	-0.9	-0.744	0.775	-2.23*	1.6	/
CSc1nc2nc3c(c(=O)n2[nH]1)CCCC3	14.3	/	/	/	/	/
COc1ccc(C(=O)c2ccc(N(C)C)cc2)c(OC)c1	/	/	/	/	32.3	81.4*
CC(=O)N1CC=C2C(C#N)=C(N)C(C#N)(C#N)[C@H](c3ccoc3)[C@H]2C1	/	4.75	-1.36	/	/	/
CCOC(=O)CCn1nnc(N)n1	/	0.395	-0.329	-4.17*	6.8	-3.2
O=C(Nc1ccc2c(c1)nc1n2CCSC1)c1ccccc1	22.3	-0.582	0.497	-3.7*	-6.2	8.5
Cc1cc(NC(=O)c2ccc3c(c2)OCCO3)no1	/	-0.607	0.7	-6.39*	19.2	-1.4
Cc1nn(CC(=O)NCc2cccnc2)c(=O)c2ccccc12	/	-0.569	0.806	-0.626	-1.3	-5.9
COc1ccc(Cl)cc1N(CC(=O)Nc1ccc2c(c1)OCCO2)S(C)(=O)=O	19.4	-1.14	-0.00216	0.574	-4.6	9.1
C/C(=N\NC(=O)CSCc1cccc(Br)c1)c1ccc([N+](=O)[O-])cc1	17.0	/	/	/	/	/
COc1ccc(OC(=O)c2ccc3nsnc3c2)cc1	42.5	/	/	/	/	/
Fc1ccccc1N1CCN(CCCNc2ccc3nncn3n2)CC1	-15.1	-0.141	-1.64	-6.07*	-10.7	0.3
CC(C)CC(C(=O)Nc1ccc2c(c1)OCCO2)N1C(=O)c2ccccc2C1=O (centres undefined)	/	0.603	0.0713	-0.282	9.8	-11.3
O=c1cc(Nc2ccc3c(c2)OCCO3)[nH]c(=O)n1-c1ccc(Br)cc1	-42.2	0.247	-0.436	/	13.9	/
CC(C)N1C(=O)CCC1C(=O)N1CCCc2ccccc21 (centres undefined)	8.6	-0.131	0.000453	0.716	7.9	-5.3
CC(C)C(=O)Nc1cccc(-c2nc3ccccc3o2)c1	-5.5	1.84	-0.121	-0.628	-1.5	-1.4
Cc1ccc2c(c1)-c1cc(C)nn1C(c1sccc1C)N2 (centres undefined)	/	0.385	-0.00187	2.17	-2.7	-9.4
COc1cccc(C(=O)Nc2ccc3nc(N4CCOCC4)cc(C)c3c2)c1	/	0.164	-1.32	-0.00607	0.0	-0.5
COc1cc(OC)cc(C(=O)Nc2ccccc2C(=O)N2CCCC2)c1	21.1	/	/	/	/	/
Cc1cc(NC(=O)CSc2nc(-c3ccco3)cc(C(F)(F)F)n2)n(-c2ccccc2)n1	-68.0	0.166	-0.221	0.122	22.7	32.6*
